Bioassay records: PubChem BioAssay, several laboratories
Runt-CBFb FRET – inhibitors of RUNX1 Runt–CBFb binding, primary screen, biochemical, FRET, Cerulean-Runt, Venus-CBFb, uHTS; Runt-related transcription factor 1 (Homo sapiens) + Core-binding factor subunit beta …; Cerulean-Runt/Venus-CBFb FRET ratio 530/480, 1 h; inhibition, % at 20 µM; 0.46% of 220,000 active; AID 1496, 2009;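 active = inhibition over about 50% at 20 µM in the single-dose screen, limit read from the data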;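 also: 0% = DMSO wells and 100% = excess unlabeled CBFb competitor control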
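Reagent – Venus-CBFb binding partner, 100 nM · Assay system – Cerulean-tagged RUNX1 Runt domain (FRET donor) fusion protein · Input – 100 nM per protein · Incubation – two 1 h room-temperature incubations shielded from light · Measured by – FRET fluorescence · Medium – Tris buffer pH 7.5 with salts and BSA · Benchmarks – unlabeled CBFb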
Vif imaging – HIV Vif self-association inhibitors, primary screen, imaging, HEK293T, single point; HEK293T cells, Vif self-association by quenched fluorescence, 24 h; inhibition, % at 7.49 µM; 0.35% of 340,000 active; AID 602346, 2012; in the data active = inhibition above about 50%, passing the limit was not always enough
Rce1 inh – yeast Rce1p protease inhibitors, primary screen, biochemical, fluorescence, cell-free homogeneous; CAAX prenyl protease 2 (Saccharomyces cerevisiae (strain ATCC 204508 / S288c)), Q03530; yeast membranes, quenched prenylated peptide cleavage fluorescence; calls only; 0.27% of 290,000 active; AID 2563, 2010;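 active = fall in fluorescence gain of 50% or more versus controls, with final raw signal at or below 3038400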;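 also: plate controls were neutral control wells for no effect and wells lacking membranes for full effect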
Target sequence (Q03530 whole entry, looked up): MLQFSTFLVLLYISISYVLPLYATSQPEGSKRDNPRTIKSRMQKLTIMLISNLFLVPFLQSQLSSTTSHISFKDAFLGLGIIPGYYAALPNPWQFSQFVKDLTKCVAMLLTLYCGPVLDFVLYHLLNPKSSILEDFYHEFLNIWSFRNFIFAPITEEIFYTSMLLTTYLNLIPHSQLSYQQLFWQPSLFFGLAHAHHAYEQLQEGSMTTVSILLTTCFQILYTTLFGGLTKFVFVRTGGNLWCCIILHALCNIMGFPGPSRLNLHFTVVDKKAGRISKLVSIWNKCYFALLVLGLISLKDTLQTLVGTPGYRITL
Runt-SMMHC FRET – inhibitors of RUNX1 Runt–CBFb-SMMHC binding, primary screen, biochemical, FRET, Cerulean-Runt, Venus-CBFb-SMMHC, uHTS. 0.74% of 220,000 active. Cerulean-Runt/Venus-CBFb-SMMHC FRET ratio 530/480, 1 h. Runt-related transcription factor 1 (Homo sapiens) + Core-binding factor subunit beta …. inhibition, % at 20 µM. AID 1434, 2008;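 active = mean inhibition across duplicate retests at 20 µM reaching about 50%, limit read from the data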;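 also: 0% = DMSO wells and 100% = wells with excess untagged CBFb-SMMHC; inhibitors lower the FRET ratio by blocking Runt binding to CBFb-SMMHC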
RanGTP-Impb inh – inhibitors of RanGTP-importin-beta interaction, primary screen, biochemical, FRET, CFP-Ran, YFP-importin-beta, homogeneous. cell-free CFP-Ran/YFP-importin-beta FRET ratio. 1.1% of 300,000 active. inhibition, % (concentration not given with the values);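 active = more than half of the replicate wells show a fall in the fluorescence ratio signal beyond about 16%, limit read from the data, passing the limit was not always enough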;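 also: 0% = DMSO wells and 100% = Ran loaded with GDP instead of GTP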
YIC FRET counter – YIC intramolecular FRET probe signal interference, dose response, counter-screen for RanGTP-importin-beta inhibitor project, biochemical, fluorescence FRET. shares compounds with RanGTP-Impb inh. Purified YIC probe, intramolecular FRET ratio YFP/CFP. IC50, µM. 40% of 1,000 active;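 active = fitted half-maximal inhibitory concentration no more than tenfold above the top dose tested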
* marks the source's active call; other numbers are inactive results; i = inactive; . = no result given. Sampled rows, rich in hits. Any-hit rate of the full collection: about 1.7%.

SMILES	Runt-CBFb FRET	Vif imaging	Rce1 inh	Runt-SMMHC FRET	RanGTP-Impb inh	YIC FRET counter
CC(C)(C)n1cnc2cc(NCc3ccc(Br)cc3)ccc21	.	1.3	i	.	22.7*	>50
NC(=O)C1Cc2ccccc2CN1C(=O)c1nn(Cc2ccccc2)c(=O)c2ccccc12 (stereo unspecified)	.	7.4	.	.	.	.
CC(Sc1nc2c(cc1C#N)CCCCC2)C(=O)O (stereo unspecified)	-2.0	.	i	-4.5	1.2	.
Cc1noc(C)c1NC(=O)N(C)C[C@@H]1Oc2ccc(NC(=O)CCC(F)(F)F)cc2CC(=O)N([C@@H](C)CO)C[C@@H]1C	.	-0.1	.	.	.	.
CS(=O)(=O)N(CC(=O)NCCSCc1ccco1)c1ccc(Cl)cc1	3.1	7.1	i	-0.9	16.4*	>50
CCOC(=O)N1CCN(/C=C(\C#N)c2nc3ccccc3s2)CC1	-1.8	0.0	i	-2.4	20.6*	>50
Cc1noc(C)c1C(=O)Nc1sc2c(c1C(N)=O)CCCCC2	24.7	.	i	26.1	3.6	.
CC1=CC2C(C3C=CC2(C)C(=O)C3(C)O)C(C)(O)C1=O (stereo unspecified)	.	3.2	.	.	.	.
N#Cc1cc(NCC2CCCO2)c([N+](=O)[O-])cc1C#N (stereo unspecified)	-0.3	-6.8	i	-1.1	22.5*	>50
CCc1cc(=O)oc2cc(OC(=O)CN3C(=O)NC4(CCCC4)C3=O)ccc12	.	-3.5	i	.	3.4	.
COc1ccc(N2CCN(C(=O)NCc3ccc(OC)c(OC)c3)CC2)cc1	.	-2.6	i	.	2.9	.
COc1ccc(OC(=O)C2CC(=O)N(c3ccc(C)cc3)C2)cc1 (stereo unspecified)	-1.7	1.2	.	5.4	21.6*	>50
O=C(Nc1ncc2c(n1)-c1ccccc1CC2)C1CC1	0.9	-26.3	i	-2.6	4.6	.
